ABHD4 inh – ABHD4 (mouse) inhibition, primary FP screen; Q8VD66; 370,000 tested, 0.54% active; inhibition, % at 8.92 µM; purified mABHD4, FP-Rh probe fluorescence polarization;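 active = inhibition exceeding the mean over every tested compound plus 3 SD, cut at about 30% in these data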;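 also: 0% = plate median of compound wells and 100% = S159A mutant with DMSO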
Target sequence (Q8VD66 whole entry, looked up): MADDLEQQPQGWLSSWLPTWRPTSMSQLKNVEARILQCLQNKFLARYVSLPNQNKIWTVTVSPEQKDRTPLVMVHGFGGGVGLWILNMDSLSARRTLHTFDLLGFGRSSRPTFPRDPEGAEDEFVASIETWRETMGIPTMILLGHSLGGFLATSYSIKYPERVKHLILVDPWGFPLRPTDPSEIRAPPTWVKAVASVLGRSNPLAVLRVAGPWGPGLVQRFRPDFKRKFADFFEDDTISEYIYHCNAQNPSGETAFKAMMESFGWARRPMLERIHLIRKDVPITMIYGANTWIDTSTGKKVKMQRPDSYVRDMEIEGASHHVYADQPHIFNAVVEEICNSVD
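Test system: mABHD4 protein; Read-out basis: % inhibition; Incubation: 45 min + 60 min at 25 °C; Repeats: single replicate; Technique: fluorescence polarization with parallel and perpendicular emission, 525/598 nm; Compound: 8.92 µM, single dose; Benchmarks: full inhibition S159A mutant plus DMSO, zero as sample-well median.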
SIAE inh – blocks human sialic acid acetylesterase; inhibition, % at 9.66 µM; 370,000 tested, 0.69% active; SIAE FP-Rh probe binding, fluorescence polarization; Q9HAT2;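 active = inhibition above a cutoff: mean of compounds within the control limits plus 3 SD of those, cut at about 17% in these data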;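 also: 0% = plate median of compound wells and 100% = probe without SIAE protein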
TCR-CD3 inh – human TCR-CD3 binding inhibition | TAMRA-labeled TCR probe fluorescence, biochemical | inhibition, % at 9.4 µM | 360,000 tested, 0.37% active; in the data active = inhibition above about 19%;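 also: recombinant mutant TCR 2C K166C tagged with TAMRA read by polarization; 0% = receptor in buffer alone and 100% = receptor with positive control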
LEDGF integ inh – blocks HIV-1 LEDGF/p75-dependent DNA integration; TR-FRET IN-LEDGF/p75 DNA integration, Eu/Cy5; inhibition, % at 3.7 µM; 370,000 tested, 0.64% active; AID 743269;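 active = inhibition above the screen-wide mean plus 3 SD, cut at about 13% in these data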;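 also: signal is the Cy5 over europium emission ratio at 671 and 618 nm; 0% = plate median of compound wells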
HTRA1 inh – blocks human HTRA1 serine peptidase | AID 504803 | 340,000 tested, 0.5% active | Q92743 | recombinant HTRA1, FP-rhodamine activity-based probe, fluorescence polarization | inhibition, % at 5.96 µM; in the data active = inhibition above about 36%;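 also: 0% = enzyme with DMSO and 100% = wells lacking enzyme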
TDP2 inh – blocks human TDP2 phosphodiesterase activity | O95551 | recombinant TDP2, T5PNP hydrolysis, p-nitrophenol absorbance 415 nm | inhibition, % at 12.8 µM | 370,000 tested, 0.34% active | AID 720702;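 active = inhibition above the mean of all tested compounds plus 3 SD, set per campaign, cut at about 25% in these data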;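 also: 0% = DMSO with enzyme and 100% = buffer with substrate but no TDP2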
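Material: recombinant human TDP2; quantity: TDP2 enzyme at 120 nM final; medium: Tris-HCl pH 7.5 with MgCl2; compound: single concentration, 12.8 µM nominal, with 1% DMSO; incubation: 2 h enzyme incubation at 37 °C; signal: epi absorbance; measure: percent inhibition; benchmarks: high control without enzyme, low control DMSO plus TDP2; repeats: singlicate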
TDP2 inh conf – confirmation of human TDP2 inhibitors. inhibition, % at 12.8 µM. AID 743263. shares compounds with TDP2 inh. recombinant human TDP2, absorbance read-out. 1,100 tested, 22% active; in the data active = inhibition above about 25%;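 also: 0% = vehicle with enzyme and 100% = no enzyme buffer only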
An asterisk follows results filed as active; . = no result given. The list is not random: actives were taken first. Their share in the collection is about 2.2%.

SMILES	ABHD4 inh	SIAE inh	TCR-CD3 inh	LEDGF integ inh	HTRA1 inh	TDP2 inh	TDP2 inh conf
CN(CC(=O)Nc1ccccc1Cl)C(=O)COC(=O)c1ccc([N+](=O)[O-])s1	-4.6	10.6	-5.6	10.0	36.0	29.6*	18.9
S=C(Nc1ccc2nc(-c3ccccn3)c(-c3ccccn3)nc2c1)N1CCOCC1	3.6	-3.4	-5.9	25.8*	7.0	30.6*	-0.4
COC(=O)[C@H](C(C)C)N1Cc2nnn(Cc3ccc(C)cc3)c2-c2cc(F)ccc2S1(=O)=O	-1.6	-5.7	.	2.5	.	7.8	.
CC1=CC(C)(C)N2C(=O)C(=O)c3cc(OC(=O)c4ccco4)cc1c32	13.6	6.2	-2.2	1.5	.	11.0	.
C#CCOc1ccc(/C=C2/C(=O)N(c3cccc(C(=O)O)c3)N=C2C)cc1OC	7.4	1.4	0.1	-0.8	14.3	71.4*	18.1
Cc1nn(-c2ccc(F)cc2)c(N)c1C1(O)C(=O)Nc2ccccc21 (configuration not stated)	0.5	1.4	-1.9	4.5	2.7	3.0	.
O=C(CNC(=O)c1ccc([N+](=O)[O-])cc1)N/N=C/c1c[nH]c2ccccc12	-0.5	3.3	2.3	3.0	-0.8	26.6*	2.6
CCCCCN(C(=O)CCC(=O)OCC(=O)NCc1cccc(OC)c1)c1c(N)n(CCCC)c(=O)[nH]c1=O	4.0	-5.7	-2.5	-0.1	-0.1	75.0*	-2.2
Nc1[nH]c(C(=O)c2ccccc2)c(-c2ccc(Br)cc2)c1C(=O)N1CCN(CCO)CC1	-55.0	-1.6	.	7.2	.	-1.0	.
Cc1cccc(CN2CCSCCS2(=O)=O)c1	3.0	0.1	-7.7	-2.8	.	1.8	.
Cc1ccc(C(=O)N/N=C\c2ccc(Br)o2)o1	-4.3	0.5	1.3	0.5	2.4	-1.9	.
COC(=O)C1=C(C)N(Cc2ccccc2C(F)(F)F)C(=NCc2ccc(C(F)(F)F)cc2)NC1c1cccc(Cl)c1 (configuration not stated)	-5.5	-13.6	-4.6	2.7	.	-7.6	.
COc1ccccc1C(=O)NC(=O)COC(=O)c1ccc(Br)o1	-6.0	3.1	-1.7	1.8	-3.9	19.7	.
CC1(C)Oc2ccc3ccc(=O)oc3c2/C(=C/NNC(N)=O)C1=O	10.2	4.4	9.1	2.7	21.1	-8.9	.
COCCNC(=S)Nc1ccc2nsnc2c1	1.6	7.4	10.0	11.2	3.9	73.9*	1.6
COc1cc(CNC(=O)c2cnccn2)cc(OC)c1	-2.1	5.2	8.3	-0.4	-0.8	15.5	.
CC1=NN(c2ccccc2)C(=O)C1=C(C)C	4.4	-7.1	-15.4	4.8	-4.2	37.1*	12.2
COC(=O)c1cc(NC(=O)c2cc3ccccc3o2)cc(C(=O)OC)c1	6.4	7.1	7.0	1.8	2.4	26.2*	0.8
Brc1cc2c(cc1CN1CCc3ccccc3C1)OCO2	-1.9	6.4	5.2	-0.1	-6.7	26.2*	4.1
c1ccc(-c2ccc(-c3ccncn3)cc2)cc1	0.3	-6.7	-3.9	0.4	6.6	-2.8	.
O=C(COC(=O)c1ccc([N+](=O)[O-])s1)NCc1ccc(F)cc1	-1.1	0.8	8.9	7.4	33.1	59.4*	23.2
Cc1nnc(SCc2ccccc2)n(N)c1=O	-2.5	-0.3	6.3	-0.3	-0.4	58.4*	-4.1
NC(=O)C1CCCN(C(=O)CCCNC(=O)c2ccc(Cl)cc2)C1 (configuration not stated)	-2.5	1.7	3.8	-0.6	-28.8	30.5*	6.7
COc1cccc(N2CCN(Cc3cccnc3)CC2)c1	14.7	3.7	0.0	2.9	1.1	30.9*	-8.3
CN1CCN(c2nc(-c3ccccn3)nc3ccccc23)CC1	-0.2	-4.7	0.6	-7.5	0.0	2.0	.
Cc1ccc(S(=O)(=O)c2c(N)n(CCCO)c3nc4ccccc4nc23)cc1	-6.0	-9.3	-1.5	13.2	-12.4	54.4*	-6.7
O=[N+]([O-])c1ccccc1N/N=C\c1ccccc1Cl	6.9	2.8	-8.5	0.1	2.4	8.8	.
CS(=O)(=O)N1Cc2cc(C(=O)NCC3CC3)nc(-c3cccc(-c4cccnc4)c3)c2[C@H]1CCO	-3.0	-2.2	-7.3	3.6	.	0.1	.

Screening results: PubChem BioAssay, The Scripps Research Institute Molecular Screening Center
